# From ChEMBL document CHEMBL4257524, “Design and synthesis of conformationally constraint Dyrk1A inhibitors by creating an intramolecular H-bond involving a benzothiazole core” (Medchemcomm, 2018)
# How the values were obtained:
# [1] = target: T1, Dual specificity tyrosine-phosphorylation-regulated kinase 1B (Homo sapiens, UniProt Q9Y463); assay: Inhibition of full length recombinant human GST-tagged Dyrk1B expressed in baculovirus expression system at 0.5 uM using KKISGRLSPIMTEQ-NH2 peptide as substrate in presence of [gamma-32P]-ATP relative to control
# Method in brief: (§1)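 Dyrk1B kinase assay with ATP at 15 μM. Single-point % inhibition measured at 0.5 μM, and IC50 determined. Values are means of at least two independent experiments, each run in duplicate, with standard deviation <10%.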
# Target sequence in this assay (Q9Y463 whole entry, looked up): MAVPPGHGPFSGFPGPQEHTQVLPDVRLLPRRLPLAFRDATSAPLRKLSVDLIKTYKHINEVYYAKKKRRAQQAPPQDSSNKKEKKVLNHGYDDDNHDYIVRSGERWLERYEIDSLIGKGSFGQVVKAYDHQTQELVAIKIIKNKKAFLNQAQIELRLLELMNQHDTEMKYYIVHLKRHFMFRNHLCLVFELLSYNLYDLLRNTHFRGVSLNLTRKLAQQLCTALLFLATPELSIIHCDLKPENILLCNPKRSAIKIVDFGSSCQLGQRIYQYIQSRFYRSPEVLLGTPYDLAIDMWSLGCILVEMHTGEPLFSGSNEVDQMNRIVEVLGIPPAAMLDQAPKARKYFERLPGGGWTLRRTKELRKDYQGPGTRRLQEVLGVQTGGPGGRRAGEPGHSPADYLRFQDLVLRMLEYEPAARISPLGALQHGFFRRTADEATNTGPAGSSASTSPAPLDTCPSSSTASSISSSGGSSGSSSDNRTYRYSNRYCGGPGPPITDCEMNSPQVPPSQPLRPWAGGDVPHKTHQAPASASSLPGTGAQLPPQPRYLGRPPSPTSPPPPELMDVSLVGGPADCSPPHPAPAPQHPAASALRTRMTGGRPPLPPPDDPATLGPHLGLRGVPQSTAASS
# [2] = target: T2, Dual specificity tyrosine-phosphorylation-regulated kinase 1A (Homo sapiens, UniProt Q13627); assay: Inhibition of recombinant human N-terminal His6-tagged Dyrk1A catalytic domain expressed in Escherichia coli BL21 (DE3) using KKISGRLSPIMTEQ-NH2 peptide as substrate in presence of [gamma-32P]-ATP
# [3] = target: T1, Dual specificity tyrosine-phosphorylation-regulated kinase 1B; assay: Inhibition of full length recombinant human GST-tagged Dyrk1B expressed in baculovirus expression system using KKISGRLSPIMTEQ-NH2 peptide as substrate in presence of [gamma-32P]-ATP; method in brief: as §1
# Target sequence in this assay (Q9Y463 whole entry): as the sequence (Q9Y463 whole entry, looked up) above
# [4] = Half life in human liver S9 fraction assessed as CYP450-mediated compound degradation at 0.3 uM after 15 to 60 mins by LC-MS/MS analysis; format: ADME, subcellular
# Method in brief: (§2)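 Pooled human liver S9 fraction incubated with compound at 37 °C. Samples taken at 0, 15, 30 and 60 min, and parent compound quantified by MS. Half-life and parent compound remaining derived from these measurements.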
# Homo sapiens [5] = organism: Homo sapiens; assay: Selectivity ratio of IC50 for full length recombinant human GST-tagged Dyrk1B to IC50 for recombinant human N-terminal His6-tagged Dyrk1A catalytic domain
# Method in brief: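 Ratio of Dyrk1B IC50 to Dyrk1A IC50. Both IC50s determined with ATP at 15 μM, from means of at least two independent duplicate experiments.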
# [6] = target: T3, Dual specificity protein kinase CLK1 (Homo sapiens, UniProt P49759); assay: Inhibition of recombinant GST-tagged human CLK1 expressed in Escherichia coli at 5 uM using RSRSRSRSR peptide as substrate in presence of [gamma-32P]-ATP
# [7] = target: T2, Dual specificity tyrosine-phosphorylation-regulated kinase 1A; assay: Inhibition of recombinant human N-terminal His6-tagged Dyrk1A catalytic domain expressed in Escherichia coli BL21 (DE3) at 5 uM using KKISGRLSPIMTEQ-NH2 peptide as substrate in presence of [gamma-32P]-ATP relative to control
# Method in brief: (§3)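 Kinase panel run at a single 5 μM inhibitor concentration with ATP at 100 μM. Activity expressed as % inhibition. Values are means of at least two duplicates.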
# [8] = target: Cyclin-dependent kinase 5/CDK5 activator 1 (Homo sapiens) (UniProt Q00535+Q15078); assay: Inhibition of full length recombinant human GST-tagged CDK5/His-tagged p25 expressed in baculovirus expression system at 5 uM relative to control; method in brief: as §3
# Chain of Cyclin-dependent kinase 5/CDK5 activator 1 (Homo sapiens) (Q00535 whole entry, canonical isoform): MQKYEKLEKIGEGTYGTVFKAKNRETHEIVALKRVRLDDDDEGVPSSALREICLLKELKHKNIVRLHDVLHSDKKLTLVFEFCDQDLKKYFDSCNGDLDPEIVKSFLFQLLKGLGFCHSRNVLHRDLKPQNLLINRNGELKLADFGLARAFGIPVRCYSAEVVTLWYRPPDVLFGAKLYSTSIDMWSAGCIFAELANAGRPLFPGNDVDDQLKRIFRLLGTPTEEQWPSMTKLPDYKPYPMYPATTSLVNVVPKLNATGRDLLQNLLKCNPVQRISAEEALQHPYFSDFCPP
# Chain of Cyclin-dependent kinase 5/CDK5 activator 1 (Homo sapiens) (Q15078 99-307 partner limits assumed): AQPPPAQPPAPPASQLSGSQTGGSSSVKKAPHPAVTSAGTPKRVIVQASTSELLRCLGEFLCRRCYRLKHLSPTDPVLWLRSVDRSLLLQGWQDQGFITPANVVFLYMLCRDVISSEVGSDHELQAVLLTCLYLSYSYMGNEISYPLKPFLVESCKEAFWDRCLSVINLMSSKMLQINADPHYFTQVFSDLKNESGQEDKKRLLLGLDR
# [9] = target: Casein kinase I isoform delta (Homo sapiens) (UniProt P48730); assay: Inhibition of full length recombinant human GST-tagged CK1delta expressed in baculovirus expression system at 5 uM relative to control; method in brief: as §3
# [10] = target: Homeodomain-interacting protein kinase 1 (Homo sapiens) (UniProt Q86Z02); assay: Inhibition of recombinant human GST-tagged HIPK1 expressed in baculovirus expression system at 5 uM relative to control; method in brief: as §3
# [11] = target: BDNF/NT-3 growth factors receptor (Homo sapiens) (UniProt Q16620); assay: Inhibition of recombinant human His-tagged NTRK2 expressed in baculovirus expression system at 5 uM relative to control; method in brief: as §3
# [12] = target: T4, Serine/threonine-protein kinase haspin (Homo sapiens) (UniProt Q8TF76); assay: Inhibition of recombinant human N-terminal GST-tagged Haspin expressed in baculovirus expression system at 5 uM relative to control; method in brief: as §3
# T4 sequence (whole entry): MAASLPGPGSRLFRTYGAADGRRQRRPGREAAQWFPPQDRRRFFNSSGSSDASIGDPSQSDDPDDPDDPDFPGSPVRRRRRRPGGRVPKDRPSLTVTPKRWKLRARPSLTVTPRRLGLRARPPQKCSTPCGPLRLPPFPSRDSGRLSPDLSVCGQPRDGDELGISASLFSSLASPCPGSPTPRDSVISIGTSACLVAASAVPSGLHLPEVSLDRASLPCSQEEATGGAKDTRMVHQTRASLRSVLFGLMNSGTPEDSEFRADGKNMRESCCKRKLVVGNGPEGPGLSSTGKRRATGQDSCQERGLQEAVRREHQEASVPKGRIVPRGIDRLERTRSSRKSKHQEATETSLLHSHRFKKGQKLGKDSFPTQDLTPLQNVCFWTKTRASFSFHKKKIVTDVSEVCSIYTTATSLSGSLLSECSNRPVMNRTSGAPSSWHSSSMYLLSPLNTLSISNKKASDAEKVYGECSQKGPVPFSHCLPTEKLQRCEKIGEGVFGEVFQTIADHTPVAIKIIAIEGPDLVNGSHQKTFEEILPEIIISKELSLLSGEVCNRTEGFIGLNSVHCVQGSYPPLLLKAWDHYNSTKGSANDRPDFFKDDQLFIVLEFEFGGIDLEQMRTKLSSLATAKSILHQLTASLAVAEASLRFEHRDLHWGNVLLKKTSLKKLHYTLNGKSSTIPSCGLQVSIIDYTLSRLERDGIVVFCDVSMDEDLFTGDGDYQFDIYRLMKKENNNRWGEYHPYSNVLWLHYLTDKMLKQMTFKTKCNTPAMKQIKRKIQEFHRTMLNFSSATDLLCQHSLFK
# [13] = target: Serine/threonine-protein kinase pim-1 (Homo sapiens) (UniProt P11309); assay: Inhibition of full length recombinant human His-tagged PIM1 expressed in baculovirus expression system at 5 uM relative to control; method in brief: as §3
# Chain of Serine/threonine-protein kinase pim-1 (Homo sapiens) (P11309 whole entry, looked up): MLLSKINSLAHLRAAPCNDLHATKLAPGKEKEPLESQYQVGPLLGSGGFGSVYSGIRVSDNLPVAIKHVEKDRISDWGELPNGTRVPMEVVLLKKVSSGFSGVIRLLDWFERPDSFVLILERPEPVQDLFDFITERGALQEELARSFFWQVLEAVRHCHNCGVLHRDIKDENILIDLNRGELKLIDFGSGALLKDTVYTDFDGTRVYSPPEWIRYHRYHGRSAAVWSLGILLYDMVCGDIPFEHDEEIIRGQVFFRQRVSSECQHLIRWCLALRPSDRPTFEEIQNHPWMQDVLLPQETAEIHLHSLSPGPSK
# [14] = target: SRSF protein kinase 1 (Homo sapiens) (UniProt Q96SB4); assay: Inhibition of full length recombinant human His-tagged SRPK1 expressed in baculovirus expression system at 5 uM relative to control; method in brief: as §3
# Chain of SRSF protein kinase 1 (Homo sapiens) (Q96SB4 whole entry): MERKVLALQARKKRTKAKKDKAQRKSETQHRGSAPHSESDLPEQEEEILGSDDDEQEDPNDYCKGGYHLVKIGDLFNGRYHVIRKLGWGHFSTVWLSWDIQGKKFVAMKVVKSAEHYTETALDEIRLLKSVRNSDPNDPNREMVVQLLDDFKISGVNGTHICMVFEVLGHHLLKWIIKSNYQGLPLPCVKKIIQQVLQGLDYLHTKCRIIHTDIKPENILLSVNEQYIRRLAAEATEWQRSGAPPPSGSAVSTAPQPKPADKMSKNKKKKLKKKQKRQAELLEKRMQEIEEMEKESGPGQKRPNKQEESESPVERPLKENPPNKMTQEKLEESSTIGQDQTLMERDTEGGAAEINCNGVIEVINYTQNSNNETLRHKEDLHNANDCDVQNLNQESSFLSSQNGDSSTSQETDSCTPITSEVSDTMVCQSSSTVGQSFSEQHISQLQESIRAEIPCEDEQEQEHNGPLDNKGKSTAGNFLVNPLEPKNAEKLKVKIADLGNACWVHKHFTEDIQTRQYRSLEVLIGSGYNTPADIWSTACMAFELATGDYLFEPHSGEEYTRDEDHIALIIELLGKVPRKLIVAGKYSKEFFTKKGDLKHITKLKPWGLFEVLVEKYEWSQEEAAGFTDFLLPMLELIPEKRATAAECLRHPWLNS
# [15] = target: Myosin light chain kinase, smooth muscle (Homo sapiens) (UniProt Q15746); assay: Inhibition of full length recombinant human GST-tagged MLCK expressed in baculovirus expression system at 5 uM relative to control; method in brief: as §3
# Chain of Myosin light chain kinase, smooth muscle (Homo sapiens) (Q15746 whole entry): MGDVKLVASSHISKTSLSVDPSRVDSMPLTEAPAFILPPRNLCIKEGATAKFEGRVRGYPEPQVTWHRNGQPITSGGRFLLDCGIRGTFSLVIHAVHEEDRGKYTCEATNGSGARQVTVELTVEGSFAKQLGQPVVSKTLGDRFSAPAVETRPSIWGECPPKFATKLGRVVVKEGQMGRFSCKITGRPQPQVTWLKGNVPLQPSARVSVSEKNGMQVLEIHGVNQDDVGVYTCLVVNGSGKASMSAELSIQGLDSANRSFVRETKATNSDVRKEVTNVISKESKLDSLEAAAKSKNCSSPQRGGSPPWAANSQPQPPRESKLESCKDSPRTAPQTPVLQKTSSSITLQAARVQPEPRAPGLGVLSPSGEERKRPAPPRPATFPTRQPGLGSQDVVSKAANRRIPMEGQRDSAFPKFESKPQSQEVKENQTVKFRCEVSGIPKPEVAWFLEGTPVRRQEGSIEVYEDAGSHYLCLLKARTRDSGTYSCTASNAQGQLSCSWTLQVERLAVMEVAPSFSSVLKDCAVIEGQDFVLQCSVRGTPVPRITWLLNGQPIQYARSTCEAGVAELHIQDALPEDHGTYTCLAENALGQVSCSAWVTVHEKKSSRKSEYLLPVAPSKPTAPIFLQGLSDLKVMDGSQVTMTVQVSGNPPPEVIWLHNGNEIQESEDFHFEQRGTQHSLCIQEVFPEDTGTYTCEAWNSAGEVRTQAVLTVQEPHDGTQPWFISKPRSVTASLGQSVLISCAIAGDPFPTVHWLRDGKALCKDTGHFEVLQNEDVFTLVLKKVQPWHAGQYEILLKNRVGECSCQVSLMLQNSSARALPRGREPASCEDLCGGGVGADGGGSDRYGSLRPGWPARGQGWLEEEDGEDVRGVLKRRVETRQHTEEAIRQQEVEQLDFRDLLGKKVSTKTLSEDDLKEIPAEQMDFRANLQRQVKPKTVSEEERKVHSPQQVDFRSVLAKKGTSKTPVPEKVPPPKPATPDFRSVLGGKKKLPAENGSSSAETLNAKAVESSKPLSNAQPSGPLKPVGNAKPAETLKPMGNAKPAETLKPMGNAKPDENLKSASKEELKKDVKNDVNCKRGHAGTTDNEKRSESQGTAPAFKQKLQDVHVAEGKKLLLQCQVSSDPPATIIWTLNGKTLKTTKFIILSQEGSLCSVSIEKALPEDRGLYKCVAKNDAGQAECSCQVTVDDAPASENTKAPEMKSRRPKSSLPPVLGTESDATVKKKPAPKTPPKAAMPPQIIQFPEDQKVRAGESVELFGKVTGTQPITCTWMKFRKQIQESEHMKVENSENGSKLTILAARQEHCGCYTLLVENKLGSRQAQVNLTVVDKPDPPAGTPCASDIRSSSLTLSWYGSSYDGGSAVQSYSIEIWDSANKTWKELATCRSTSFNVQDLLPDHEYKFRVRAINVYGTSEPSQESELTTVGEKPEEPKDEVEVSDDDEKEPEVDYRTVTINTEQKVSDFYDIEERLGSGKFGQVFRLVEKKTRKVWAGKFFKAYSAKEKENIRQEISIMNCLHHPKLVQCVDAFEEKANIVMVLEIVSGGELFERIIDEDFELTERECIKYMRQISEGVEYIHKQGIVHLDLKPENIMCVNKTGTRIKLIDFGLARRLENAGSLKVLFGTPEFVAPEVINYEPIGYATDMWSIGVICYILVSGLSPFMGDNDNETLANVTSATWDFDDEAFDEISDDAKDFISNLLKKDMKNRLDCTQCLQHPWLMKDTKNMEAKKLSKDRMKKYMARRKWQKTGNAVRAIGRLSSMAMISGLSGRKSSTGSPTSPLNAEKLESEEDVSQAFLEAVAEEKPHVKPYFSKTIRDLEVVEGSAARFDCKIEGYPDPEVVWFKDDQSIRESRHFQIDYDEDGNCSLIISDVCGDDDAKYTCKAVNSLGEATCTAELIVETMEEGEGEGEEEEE
# [16] = target: T5, Serine/threonine-protein kinase 17A (Homo sapiens) (UniProt Q9UEE5); assay: Inhibition of full length recombinant human GST-tagged STK17A expressed in baculovirus expression system at 5 uM relative to control; method in brief: as §3
# T5 sequence (whole entry): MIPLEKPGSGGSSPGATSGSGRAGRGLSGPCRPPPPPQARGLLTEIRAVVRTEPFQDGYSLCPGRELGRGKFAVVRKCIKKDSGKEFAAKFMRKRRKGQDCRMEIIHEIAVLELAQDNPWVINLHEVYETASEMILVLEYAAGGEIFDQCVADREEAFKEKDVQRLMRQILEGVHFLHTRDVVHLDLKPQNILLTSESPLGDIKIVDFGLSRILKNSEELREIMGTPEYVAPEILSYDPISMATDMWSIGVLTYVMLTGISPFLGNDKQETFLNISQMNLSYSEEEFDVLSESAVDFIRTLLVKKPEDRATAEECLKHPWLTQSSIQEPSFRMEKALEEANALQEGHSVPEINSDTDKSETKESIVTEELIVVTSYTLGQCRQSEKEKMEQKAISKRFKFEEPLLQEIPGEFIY
# [17] = target: T3, Dual specificity protein kinase CLK1; assay: Inhibition of recombinant GST-tagged human CLK1 expressed in Escherichia coli using RSRSRSRSR peptide as substrate in presence of [gamma-32P]-ATP
# Method in brief: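 CLK1 IC50 determined in kinase assay with ATP at 15 μM.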
# Homo sapiens [18] = organism: Homo sapiens; assay: Selectivity ratio of IC50 for recombinant GST-tagged human CLK1 to IC50 for recombinant human N-terminal His6-tagged Dyrk1A catalytic domain
# [19] = Drug metabolism in human liver S9 fraction assessed as CYP450-mediated metabolite formation by measuring parent compound remaining at 0.3 uM after 60 mins by LC-MS/MS analysis; format: ADME, subcellular; settings: s9, 1 h; method in brief: as §2
compound,measurement,setting,value
COc1ccc2nc(NC(=O)Nc3ccccc3)sc2c1,inhibition,[1],0%
O=C(Nc1ccccc1)Nc1nnc(-c2ccncc2)s1,inhibition,[1],12%
O=C(Cc1cccc(O)c1)Nc1nc2ccc(O)cc2s1,inhibition,[1],0%
COc1ccc2nc(NC(=O)Nc3ccc(C(=O)N4CCN(C)CC4)cc3)sc2c1,inhibition,[1],0%
COc1ccc2nc(NC(=O)Oc3ccccc3)sc2c1,inhibition,[1],0%
O=C(Nc1ccc(C(=O)NCc2ccccc2)cc1)Nc1nc2ccc(O)cc2s1,inhibition,[1],69%
same,IC50,[2],63 nM
same,IC50,[3],130 nM
same,half-life at 0.3 µM,[4],33 min
COc1ccc2nc(NC(=O)NCCN3CCOCC3)sc2c1,inhibition,[1],0%
O=C(Nc1ccccc1)Nc1nc2ccc(O)cc2s1,inhibition,[1],43.6%
same,IC50,[2],163 nM
same,IC50,[3],710 nM
COc1ccc2nc(NC(=O)NCCCN3CCN(C)CC3)sc2c1,inhibition,[1],0%
O=C(Nc1nc2ccc(O)cc2s1)Oc1ccccc1,inhibition,[1],0%
C[C@]12CC[C@H]3[C@@H](CCC4=CC(=O)CC[C@@]43C)[C@@H]1CC[C@@H]2O [TESTOSTERONE],half-life at 0.3 µM,[4],9.6 min
COc1cccc(CC(=O)Nc2nc3ccc(OC)cc3s2)c1,inhibition,[1],25%
O=C(Nc1cccc(O)c1)Nc1nc2ccc(O)cc2s1,inhibition,[1],54.6%
same,IC50,[2],134 nM
same,IC50,[3],370 nM
COc1ccc2nc(NC(=O)Nc3ccc(C(=O)NCc4ccccc4)cc3)sc2c1,inhibition,[1],0%
COc1ccc2nc(NC(=O)Nc3ccc(C(=O)O)cc3)sc2c1,inhibition,[1],0%
CN1CCN(C(=O)c2ccc(NC(=O)Nc3nc4ccc(O)cc4s3)cc2)CC1,inhibition,[1],21%
same,IC50,[2],95 nM
same,IC50,[3],1510 nM
same,Ratio IC50,Homo sapiens [5],16
same,inhibition,[6],72%
same,inhibition,[7],85%
same,inhibition,[8],2%
same,inhibition,[9],9%
same,inhibition,[10],50%
same,inhibition,[11],13%
same,inhibition,[12],1%
same,inhibition,[13],29%
same,inhibition,[14],5%
same,inhibition,[15],45%
same,inhibition,[16],39%
same,IC50,[17],730 nM
same,Ratio IC50,Homo sapiens [18],> 7
same,half-life at 0.3 µM,[4],> 60 min
same,Stability,[19],88%
